# A1 apoptosis 2: blocks A1, raising caspase activity | MEF A1-2A-BIM cells, caspase-Glo luminescence, 3 h; percent of clofoctol response, DMSO zero | caspase activation, % (concentration not given with the values) | 24,000 tested, under 10 active | AID 2465; in the data active means caspase activation above about 5.9%
#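 Material: mouse embryonic fibroblasts co-expressing A1 and BIM (A1-2A-BIM), primed for A1 dependence / Quantity: 2500 cells/well / Buffer or medium: RPMI-1640 growth medium with 10% FBS / Doses: 50 nL compound per well, pinned / Schedule: 3 h compound exposure at 37 °C / Signal: Caspase-Glo luminescence (DEVD substrate) / Measure: Caspase-3/7 activation, seen as rise in luminescence signal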
# INS-1E ATP HTS: rescue of cytokine-induced death in INS-1E beta cells | INS-1E cytokine-induced death, ATP luminescence, 48 h; normalised: neutral wells 0, positive control 100 | protection from cytokine-induced ATP loss, % at 10 µM | 0.1% of 20,000 active | AID 488910;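 active means mean replicate protection from cytokine-induced ATP loss at least 50% and at least 75% of replicates each reaching 50%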
#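 Material: INS-1E rat cells; Quantity: 8000 cells/well; Buffer or medium: phenol-red-free RPMI with 5% fetal bovine serum; Probe or stimulus: cytokine cocktail of IFN-γ, TNF-α and IL-1β; Compound dosing: single test concentration per compound, delivered by pin transfer; Incubation: 48 h co-treatment, 10 min post-lysis read; Signal: CellTiter-Glo luminescence.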
# T cruzi HTS: intracellular Trypanosoma cruzi inhibition; intracellular Trypanosoma cruzi in host cells, plate reader; activity score (inhibition), % at 5.01 µM; 4.9% of 22,000 active; AID 651903; in the data active means activity score above about 55%;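 further: parasites and compound incubated about four days before reading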
# Hits are given with their value; 0 = inactive; - = no result shown. This excerpt belongs to a sample that is enriched for hits.
SMILES,A1 apoptosis 2,INS-1E ATP HTS,T cruzi HTS
COc1ccc(/C=N/NC(=O)CCCCCC(=O)Nc2ccccc2O)cc1,0,0,0
COc1cc(Br)c(/C=N/NC(=O)c2ccccc2O)cc1OC,0,0,0
O=C(O)CCCCCC(=O)N/N=C/c1c(O)ccc2ccccc12,0,0,0
COc1ccc(/C=N/NC(=O)CCCCCC(=O)NO)cc1O,0,-,-
Cc1ccc(S(=O)(=O)Nc2ccc3c(c2)C(=O)N([C@H](C)CO)C[C@H](C)[C@H](CN(C)S(=O)(=O)c2cn(C)cn2)O3)cc1,-,-,0
C[C@H]1CCCCO[C@@H](CN(C)C(=O)Nc2ccc(C(F)(F)F)cc2)[C@@H](C)CN([C@@H](C)CO)C(=O)c2cc(NC(=O)Nc3ccc(F)cc3)ccc2O1,0,-,-
C[C@H]1CN([C@@H](C)CO)C(=O)c2cccc(NC(=O)Nc3ccc(C(F)(F)F)cc3)c2O[C@H]1CN(C)Cc1ccc(C(F)(F)F)cc1,-,0,63.1
COC(=O)CCCCCCC(=O)N/N=C/[C@H](O)[C@@H](O)[C@@H](O)[C@H](O)CO,0,0,0
C[C@H]1CN([C@@H](C)CO)C(=O)Cc2cc(NS(=O)(=O)c3ccc(Cl)cc3)ccc2O[C@H]1CN(C)S(=O)(=O)c1ccccc1,-,0,0
C[C@H](CO)N1C[C@H](C)[C@H](CN(C)S(=O)(=O)c2ccc(Cl)cc2)Oc2ccc(NC(=O)Cc3cn(C)c4ccccc34)cc2C1=O,0,0,0
C[C@@H]1CN([C@H](C)CO)C(=O)Cc2cc(NC(=O)Nc3ccc(F)cc3)ccc2O[C@@H]1CN(C)CC1CCCCC1,0,0,67.0
O=C(NO)c1cccc(C(=O)N/N=C/c2ccccc2C(=O)O)c1,0,0,0
C[C@@H]1CCCCO[C@H](CN(C)C(=O)Nc2ccccc2)[C@@H](C)CN([C@H](C)CO)C(=O)c2cc(NC(=O)Nc3ccc(C(F)(F)F)cc3)ccc2O1,-,0,70
O=C(CCCCCC(=O)N/N=C/c1ccccn1)NO,0,-,-
C[C@@H]1CN([C@@H](C)CO)C(=O)c2cccc(NS(=O)(=O)c3ccccc3)c2O[C@@H]1CN(C)Cc1ccc(-c2ccccc2)cc1,-,0,87
C[C@@H]1CN([C@H](C)CO)C(=O)Cc2cc(NC(=O)Nc3ccc(C(F)(F)F)cc3)ccc2O[C@@H]1CN(C)Cc1ccc(Cl)c(Cl)c1,-,0,65.2
C[C@H](O)[C@H](O)[C@@H](O)[C@@H](O)/C=N/NC(=O)CCCCCCC(=O)Nc1ccccc1O,0,0,0
C[C@@H]1CN([C@H](C)CO)C(=O)c2cc(NS(=O)(=O)c3ccc(Cl)cc3)ccc2O[C@@H]1CN(C)Cc1ccc(-c2ccccc2)cc1,0,0,0
C[C@@H]1CCCCO[C@@H](CN(C)C(=O)Nc2ccc(C(F)(F)F)cc2)[C@H](C)CN([C@H](C)CO)C(=O)c2cc(NC(=O)Nc3cccc4ccccc34)ccc2O1,0,-,-
Cc1ccc(S(=O)(=O)Nc2ccc3c(c2)C(=O)N([C@@H](C)CO)C[C@@H](C)[C@H](CN(C)C(=O)Nc2ccc(C(F)(F)F)cc2)OCCCC[C@@H](C)O3)cc1,0,-,-
Cc1noc(C)c1S(=O)(=O)Nc1ccc2c(c1)C(=O)N([C@H](C)CO)C[C@H](C)[C@@H](CN(C)S(=O)(=O)c1ccc(F)cc1)OCCCC[C@@H](C)O2,-,0,0
O=C(NO)c1ccc(C(=O)N/N=C/c2ccccc2OCCO)cc1,0,0,0
O=C(N/N=C/c1cc(I)cc(I)c1O)c1ccccc1O,0,0,82
O=C(NO)c1ccc(C(=O)N/N=C/c2ccc3c(c2)OCCO3)cc1,0,0,0
C[C@@H]1CN([C@H](C)CO)C(=O)Cc2cc(NC(=O)Nc3ccc4c(c3)OCO4)ccc2O[C@H]1CN(C)CC1CCCCC1,0,0,63.6
SMILES,A1 apoptosis 2,INS-1E ATP HTS,T cruzi HTS
CCOc1cccc(/C=N/NC(=O)c2cccc(C(=O)NO)c2)c1OCC,0,0,0
C[C@@H]1CN([C@@H](C)CO)C(=O)c2cc(NC(=O)Nc3cccc4ccccc34)ccc2O[C@@H]1CN(C)S(=O)(=O)c1ccc(F)cc1,0,0,0
C[C@@H]1CN([C@@H](C)CO)C(=O)c2cccc(NC(=O)c3nc4ccccc4s3)c2O[C@H]1CN(C)Cc1ccc(-c2ccccc2)cc1,-,0,70.6
COC(=O)C(CC#Cc1ccc2c(c1)[C@]1(C(=O)N2)[C@H](c2ccc(OCCO)cc2)N2[C@H](c3ccccc3)[C@H](c3ccccc3)OC(=O)[C@H]2[C@@H]1C(N)=O)C(=O)OC,0,-,-
C[C@H](CO)N1C[C@H](C)[C@H](CN(C)CC2CCCCC2)Oc2c(NC(=O)Nc3ccc(C(F)(F)F)cc3)cccc2C1=O,0,0,56.3
C[C@@H]1CCCCO[C@@H](CN(C)Cc2ccccc2)[C@@H](C)CN([C@H](C)CO)C(=O)c2cc(NC(=O)Nc3ccc(F)cc3)ccc2O1,-,0,62
O=C(N/N=C/c1ccoc1)c1ccccn1,-,0,0
C[C@@H]1CCCCO[C@@H](CN(C)C(=O)Nc2ccc(C(F)(F)F)cc2)[C@@H](C)CN([C@H](C)CO)C(=O)c2cc(NC(=O)Nc3ccc(C(F)(F)F)cc3)ccc2O1,-,0,69
O=C(NO)c1cccc(C(=O)N/N=C/c2ccccc2)c1,0,0,0
Cc1nc(S(=O)(=O)N[C@@H]2CCCN(Cc3ccc(OCCO)cc3)C2)cn1C,0,-,-
C[C@H]1CN([C@@H](C)CO)C(=O)c2cc(NS(=O)(=O)c3ccc(F)cc3)ccc2O[C@@H]1CN(C)S(=O)(=O)c1ccc(Cl)cc1,0,0,0
C[C@@H]1CN([C@H](C)CO)C(=O)Cc2cc(NS(=O)(=O)c3ccc(F)cc3)ccc2O[C@@H]1CN(C)Cc1ccccc1,0,0,62
C[C@@H]1CN([C@@H](C)CO)C(=O)c2cc(NC(=O)Nc3ccccc3)ccc2O[C@@H](C)CCCCO[C@H]1CN(C)Cc1ccc(Cl)c(Cl)c1,0,-,-
C[C@@H]1CN([C@H](C)CO)C(=O)Cc2cc(N(C)C)ccc2O[C@@H]1CN(C)Cc1ccc(C(=O)Nc2ccccc2N)cc1,0,0,63.0
COC(=O)CCCCCCC(=O)N/N=C/CC1=C(C)CCCC1(C)C,0,0,0
C[C@@H]1CN([C@H](C)CO)C(=O)c2cccc(NC(=O)Nc3ccc(C(F)(F)F)cc3)c2O[C@H]1CN(C)Cc1ccc(C(F)(F)F)cc1,0,0,0
C[C@H]1CN([C@@H](C)CO)C(=O)c2cccc(NC(=O)c3ccncc3)c2O[C@H]1CN(C)CC1CCCCC1,0,0,57.4
Cc1ccc(S(=O)(=O)Nc2ccc3c(c2)CC(=O)N([C@@H](C)CO)C[C@H](C)[C@@H](CN(C)Cc2ccc(C(F)(F)F)cc2)O3)cc1,-,0,62.4
O=C(CCCCC(=O)N/N=C/c1ccccc1C(=O)O)NO,-,0,0
COCCOC(=O)N1C(=O)[C@@]2(c3cc(C#CC4=CCCCC4)ccc31)[C@H](C(N)=O)[C@H]1C(=O)O[C@H](c3ccccc3)[C@H](c3ccccc3)N1[C@@H]2c1ccccc1OCCO,0,-,-
C[C@@H]1CCCCO[C@@H](CN(C)Cc2ccc(C(F)(F)F)cc2)[C@@H](C)CN([C@H](C)CO)C(=O)c2cc(NC(=O)Nc3ccc(C(F)(F)F)cc3)ccc2O1,-,0,72.3
